# Test system: 3T3-L1
# Assay: Antiadipogenic activity against mouse 3T3L1 cells assessed as inhibition of differentiation after 7 days by oil-red O staining
# Type: functional, cell-based
# Details: 3T3-L1, 168 h
# Summary of the method: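 Mouse 3T3-L1 preadipocytes grown to confluence for 48 h, then induced (day 0) in DMEM with 10% FBS, insulin 5 µg/mL, 10 µM rosiglitazone, 1 µM dexamethasone; after 48 h switched to 10% FBS/DMEM + 5 µg/mL insulin, then 10% FBS/DMEM every other day. Compounds added day 0, refreshed every 2 days. Day 7: PBS wash, 10% formalin 10 min, Oil-red O 1 h RT, dye eluted in isopropanol, A500; IC50 derived.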
row,SMILES,IC50 [µM]
1,O=C1/C(=C/c2ccc(O)cc2)COc2cc(O)cc(O)c21,> 100
2,Cc1c(O)cc2c(c1O)C(=O)/C(=C/c1ccc(O)cc1)CO2,> 100
3,C=C[C@H](/C=C\c1ccc(OC)cc1)c1ccc(O)cc1,45.9
4,COc1cc(O)ccc1C(=O)/C=C/c1ccc(O)cc1,41.8
5,O=C(C#Cc1ccc(O)cc1)c1ccc(O)cc1 [ANEMARCHALCONYN],5.3
6,COc1ccc(CCCc2ccc(O)cc2)c(O)c1 [BROUSSONIN A],74.5
7,O=C(/C=C/c1ccc(O)cc1)c1ccc(O)cc1O [ISOLIQUIRITIGENIN],96.4
8,C=C[C@H](/C=C\c1ccc(O)cc1)c1ccc(O)cc1 [NYASOL],> 100
9,Oc1ccc(/C=C/c2cc(O)cc(O)c2)cc1 [RESVERATROL],31.4

# Source: ChEMBL document CHEMBL1154282, “Identification of antiadipogenic constituents of the rhizomes of Anemarrhena asphodeloides” (J Nat Prod, 2009)
